“And” between values parts separate entries of the source, which are not always exact repeats. Identical values can stand only once.
Key:
[1] = system: CS[C@H](C)C[C@H](N)C(=O)O; assay: (§1) Substrate activity with rat Methionine adenosyltransferase II
CSCC(C)C(N)C(=O)O [2] = assay: as §1
CSCC[C@H](N)C(=O)O [3] = assay: as §1
CSC(C)C[C@@H](N)C(=O)O = assay: as §1
[4] = molecular target: S-adenosylmethionine synthase isoform type-2 (Rattus norvegicus) (UniProt P18298); assay: Substrate activity with normal tissue form of rat Methionine adenosyltransferase II
Target sequence in this assay (P18298 whole entry, looked up, canonical isoform): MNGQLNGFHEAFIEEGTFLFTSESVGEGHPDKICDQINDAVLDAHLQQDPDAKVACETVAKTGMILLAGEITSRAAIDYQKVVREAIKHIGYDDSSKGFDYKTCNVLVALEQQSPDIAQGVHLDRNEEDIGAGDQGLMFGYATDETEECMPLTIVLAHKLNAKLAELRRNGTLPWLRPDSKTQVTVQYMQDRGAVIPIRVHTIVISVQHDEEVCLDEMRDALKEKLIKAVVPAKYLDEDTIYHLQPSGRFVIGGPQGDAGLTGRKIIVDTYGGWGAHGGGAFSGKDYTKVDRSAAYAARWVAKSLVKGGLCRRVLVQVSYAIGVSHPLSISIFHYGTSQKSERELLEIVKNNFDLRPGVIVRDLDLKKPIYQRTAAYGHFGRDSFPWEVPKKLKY
CSCC[C@](C)(N)C(=O)O = assay: (§2) Substrate activity with […] (M-T) form of rat methionine adenosyltransferase; format: protein assay
CSC[C@@H](C)C(N)C(=O)O = assay: as §2; format: protein assay
CSCC(C)C(N)C(=O)O [5] = assay: (§3) Substrate activity with […] form of rat methionine Adenosyltransferase; format: protein assay
CSCC[C@H](N)C(=O)O [6] = assay: as §3; format: protein assay
[7] = molecular target: T1, S-adenosylmethionine synthetase (MAT 1 and MAT 2) (Rattus norvegicus) (UniProt P13444+P18298); assay: Substrate level that produces half the maximal velocity(M-2) of rat methionine adenosyl transferase; format: protein assay
How it was run: (§4)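 KM from linear double-reciprocal plots of velocity vs derivative concentration. Conditions: 0.4 mM [14C]ATP, 1.72 × 10^-6 units M-2 (rat kidney) or 1.58 × 10^-6 units M-T (Novikoff hepatoma), 60 min, 37 °C, Tris pH 8.2 with KCl/MgCl2/DTT. [14C]AdoMet derivative separated by paper electrophoresis and counted.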

[8] = molecular target: S-adenosylmethionine synthase isoform type-2 (Rattus norvegicus) (UniProt P18298); assay: Substrate activity of compound (4 mM) measured as the rate of conversion of [C14]-ATP to [C14]-Adomet in relation to KM value of methionine with rat Methionine adenosyltransferase II
How it was run: (§5)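 Kinetics with 0.4 mM [14C]ATP and 1.72 × 10^-6 units M-2 (kidney) or 1.58 × 10^-6 units M-T (hepatoma), 60 min, 37 °C, pH 8.2. Product resolved by paper electrophoresis and counted. KM and Vmax from linear double-reciprocal plots. Vmax expressed relative to L-Met = 100; reported as the relative Vmax/KM ratio.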
Target sequence in this assay (P18298 whole entry, canonical isoform): as the sequence (P18298 whole entry, looked up, canonical isoform) above

[9] = molecular target: T1, S-adenosylmethionine synthetase (MAT 1 and MAT 2) (Rattus norvegicus); assay: Compound (3 mM) was tested for the inhibition of conversion of [14C]methionine to [14C]-AdoMet by M-T (hepatoma tissue) of rat methionine adenosyltransferase; format: protein assay
How it was run: (§6)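 Radiometric [14C]Met→[14C]AdoMet assay with partially purified rat MAT (M-2 from kidney, 8.6 × 10^-6 units; M-T from Novikoff hepatoma, 7.9 × 10^-6 units). Derivative at 3 mM, 2 mM MgATP, pH 8.2 Tris/KCl/MgCl2/DTT buffer, 37 °C, 10 min. Acid-stopped; supernatant counted on phosphocellulose discs. No-ATP incubations served as controls.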

[10] = Ratio of relative Vmax of normal tissue (M-2) form of rat methionine Adenosyltransferase to that of KM of normal tissue(M-2)form of rat methionine Adenosyltransferase; how it was run: as §5
[11] = molecular target: T1, S-adenosylmethionine synthetase (MAT 1 and MAT 2) (Rattus norvegicus); assay: Substrate activity as rate of conversion of [C14]-ATP to [C14]-Adomet in relation to KM value of methionine with M-T of rat methionine adenosyltransferase; format: protein assay; how it was run: as §5
[12] = molecular target: S-adenosylmethionine synthase isoform type-2 (Rattus norvegicus) (UniProt P18298); assay: Compound (3 mM) was tested for the inhibition of conversion of [14C]methionine to [14C]AdoMet by rat Methionine adenosyltransferase II; how it was run: as §6
Target sequence in this assay (P18298 whole entry, canonical isoform): as the sequence (P18298 whole entry, looked up, canonical isoform) above

[13] = Ratio of Vmax of normal tissue (M-T) form of rat methionine Adenosyltransferase to that of KM of normal tissue(M-T)form of rat methionine Adenosyltransferase; how it was run: as §5
[14] = molecular target: T1, S-adenosylmethionine synthetase (MAT 1 and MAT 2) (Rattus norvegicus); assay: […](M-T) of rat methionine adenosyl transferase; format: protein assay; how it was run: as §4
[15] = molecular target: T1, S-adenosylmethionine synthetase (MAT 1 and MAT 2) (Rattus norvegicus); assay: Substrate level that produces half the maximal velocity(M-2) of rat methionine adenosyltransferase; format: protein assay; how it was run: as §4
[16] = molecular target: S-adenosylmethionine synthase isoform type-2 (Rattus norvegicus) (UniProt P18298); assay: Compound (3 mM) was tested for the inhibition of conversion of [14C]methionine to [14C]AdoMet by M-2 (normal tissue) of rat methionine Adenosyltransferase; how it was run: as §6
Target sequence in this assay (P18298 whole entry, canonical isoform): as the sequence (P18298 whole entry, looked up, canonical isoform) above

[17] = molecular target: T1, S-adenosylmethionine synthetase (MAT 1 and MAT 2) (Rattus norvegicus); assay: Compound (3 mM) was tested for the inhibition of conversion of [14C]methionine to [14C]AdoMet by M-T (hepatoma tissue) of methionine adenosyltransferase; format: protein assay; how it was run: as §6
[18] = molecular target: T1, S-adenosylmethionine synthetase (MAT 1 and MAT 2) (Rattus norvegicus); assay: Substrate level that produces half the maximal velocity(M-T) of rat methionine adenosyltransferase; format: protein assay; how it was run: as §4
[19] = molecular target: S-adenosylmethionine synthase isoform type-2 (Rattus norvegicus) (UniProt P18298); assay: Substrate activity of compound (4 mM) measured as the rate of conversion of [C14]-ATP to [C14]-Adomet in relation to KM value of methionine of rat Methionine adenosyltransferase II; how it was run: as §5
Target sequence in this assay (P18298 whole entry, canonical isoform): as the sequence (P18298 whole entry, looked up, canonical isoform) above

[20] = molecular target: S-adenosylmethionine synthase isoform type-2 (Rattus norvegicus) (UniProt P18298); assay: Substrate activity of compound (4 mM) measured as the rate of conversion of [C14]-ATP to [C14]-Adomet in relation to KM value of methionine rat Methionine adenosyltransferase II; how it was run: as §5
Target sequence in this assay (P18298 whole entry, canonical isoform): as the sequence (P18298 whole entry, looked up, canonical isoform) above

[21] = molecular target: T1, S-adenosylmethionine synthetase (MAT 1 and MAT 2) (Rattus norvegicus); assay: Rate of conversion of [C14]-ATP to [C14]-Adomet in relation to KM value of methionine with methionine adenosyltransferase; format: protein assay; how it was run: as §5
[22] = molecular target: S-adenosylmethionine synthase isoform type-2 (Rattus norvegicus) (UniProt P18298); assay: as §1; conditions: concentration not given here
How it was run: (§7)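 Derivative at 4 mM with [14C]ATP and 1.6 × 10^-5 units rat MAT, 1 h at 37 °C. [14C]AdoMet derivative separated by paper electrophoresis (pH 5.0 acetate) and counted. Result given as cpm per 10 µL above a control lacking the derivative. At least twice control counts scored as substrate activity.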
Target sequence in this assay (P18298 whole entry, canonical isoform): as the sequence (P18298 whole entry, looked up, canonical isoform) above

[23] = molecular target: T1, S-adenosylmethionine synthetase (MAT 1 and MAT 2) (Rattus norvegicus); assay: Substrate activity with […](M-Tform of rat methionine adenosyltransferase; format: protein assay; conditions: concentration not given here; how it was run: as §7
[24] = molecular target: S-adenosylmethionine synthase isoform type-2 (Rattus norvegicus) (UniProt P18298); assay: Rate of conversion of [C14]-ATP to [C14]-Adomet in relation to KM value of methionine with Methionine adenosyltransferase II; how it was run: as §5
[25] = molecular target: T1, S-adenosylmethionine synthetase (MAT 1 and MAT 2) (Rattus norvegicus); assay: Compound (3 mM) was tested for the inhibition of conversion of [14C]methionine to [14C]-AdoMet by M-T (hepatoma tissue) of rat methionine Adenosyltransferase; format: protein assay; how it was run: as §6
[26] = molecular target: T1, S-adenosylmethionine synthetase (MAT 1 and MAT 2) (Rattus norvegicus); assay: Substrate activity of compound (4 mM) measured as the rate of conversion of [C14]-ATP to [C14]-Adomet in relation to KM value of methionine with M-T of rat MAT; format: protein assay; how it was run: as §5

Sequence of S-adenosylmethionine synthetase (MAT 1 and MAT 2) (Rattus norvegicus) (from UniProt P13444+P18298) (P18298 whole entry, looked up): as the sequence (P18298 whole entry, looked up, canonical isoform) above
Sequence of S-adenosylmethionine synthetase (MAT 1 and MAT 2) (Rattus norvegicus) (from UniProt P13444+P18298) (P13444 whole entry, looked up): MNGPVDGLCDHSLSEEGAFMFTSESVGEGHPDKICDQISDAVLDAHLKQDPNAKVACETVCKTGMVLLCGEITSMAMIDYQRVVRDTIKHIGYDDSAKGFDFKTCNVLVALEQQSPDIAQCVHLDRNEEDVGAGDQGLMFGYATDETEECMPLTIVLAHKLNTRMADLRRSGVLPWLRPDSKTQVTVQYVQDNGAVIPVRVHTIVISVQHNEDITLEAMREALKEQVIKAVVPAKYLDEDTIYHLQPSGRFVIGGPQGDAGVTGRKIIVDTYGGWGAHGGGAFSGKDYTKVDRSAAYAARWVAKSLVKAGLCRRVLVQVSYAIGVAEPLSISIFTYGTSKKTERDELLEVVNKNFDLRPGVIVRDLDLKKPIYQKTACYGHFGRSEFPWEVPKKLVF
Sequence of S-adenosylmethionine synthase isoform type-2 (Rattus norvegicus), P18298 (P18298 whole entry, canonical isoform): as the sequence (P18298 whole entry, looked up, canonical isoform) above

Substrate activity [8] [c.p.m.] | inhibition [9] [%] | Ratio [10] | Substrate activity [11] [c.p.m.] | inhibition [12] [%] | Molecule | also measured
 |  |  |  |  | S-adenosylmethionine synthase isoform type-2 (Rattus norvegicus), P18298 | Km [1]: 14 mM; Km (CSCC(C)C(N)C(=O)O [2]): 6.1 mM; Km (CSCC[C@H](N)C(=O)O [3]): 0.005 mM; Km (CSC(C)C[C@@H](N)C(=O)O): 10 mM; Km [4]: 29 mM
 |  |  |  |  | S-adenosylmethionine synthetase (MAT 1 and MAT 2) (Rattus norvegicus) (from UniProt P13444+P18298) | Km (CSCC[C@](C)(N)C(=O)O): 21 mM; Km (CSC[C@@H](C)C(N)C(=O)O): 20 mM; Km (CSCC(C)C(N)C(=O)O [5]): 1.4 mM; Km (CSCC[C@H](N)C(=O)O [6]): 0.0156 mM
333 | 15 | 0.9 | 381 | 21 | CSC[C@@H](C)[C@@H](N)C(=O)O | Relative Vmax [7]: 26
 |  | 20000 |  |  | CSCC[C@H](N)C(=O)O | Ratio [13]: 6400; Relative Vmax [14]: 100
506 | 15 | 1.9 | 731 | 24 | CS[C@H](C)C[C@H](N)C(=O)O | Relative Vmax [15]: 27
-9 | 0 |  | 36 | 2.9 | CN[C@@H](CCSC)C(=O)O | 
624 | 24 | 2.6 | 272 | 29 | CSC(C)C[C@@H](N)C(=O)O (stereo partly drawn) | Relative Vmax [15]: 26
30 | 14 |  | 173 |  | CS[C@@H](C)C[C@@H](N)C(=O)O | inhibition [16]: 9.7%
-15 |  |  | 13 | 0 | CCCCN[C@@H](CCSC)C(=O)O | inhibition [17]: 0%
 | 8.7 |  | 348 | 15 | CSC[C@@H](C)C(N)C(=O)O (stereo partly drawn) | Ratio [13]: 1.8; Relative Vmax [18]: 37; Substrate activity [19]: 38 c.p.m.
 | 11 |  | 241 | 15 | CSCC[C@](C)(N)C(=O)O | Ratio [13]: 1.3; Relative Vmax [18]: 27; Substrate activity [20]: 49 c.p.m.
 |  |  |  |  | CNCCC(N)C(=O)O (stereo not drawn) | Substrate activity [21]: 33 cpm; inhibition [22]: 6.6%; inhibition [23]: 0%; Substrate activity [24]: 37 cpm
-10 | 6.6 |  | 191 | 17 | CSC[C@@H](C)[C@H](N)C(=O)O | 
41 |  |  | 40 |  | CSCC[C@@](C)(N)C(=O)O | inhibition [17]: 3.7%; inhibition [16]: 4.8%
838 |  | 4.4 |  |  | CSCC(C)C(N)C(=O)O (stereo not drawn) | inhibition [25]: 65%; Ratio [13]: 8.6; Relative Vmax [14]: 27 and 12; inhibition [16]: 68%; Substrate activity [26]: 701 c.p.m.

Reference: ChEMBL document CHEMBL1123437, “Isozyme-specific enzyme inhibitors. 12. C- and N-methylmethionines as substrates and inhibitors of methionine adenosyltransferases of normal and hepatoma rat tissues” (J Med Chem, 1986)
